TAAR1 agonist – human TAAR1 agonists, primary screen, Fluo-8 calcium fluorescence, CHO RD-HGA16 cells. Trace amine-associated receptor 1 (Homo sapiens), Q96RJ0. vehicle wells 0%, saturating PEA agonist 100%. activation, % at 3 µM. hit rate 0.99% among 360,000. AID 624467, 2012;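 active means activation above the mean activation of all test compounds in the run plus 3 SD, cut at about 38% in these data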
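Assay system – CHO-derived RD-HGA16 cells with stable Gα16 and human TAAR1 · Compound dosing – one-point dosing at 3 µM (nominal) · Incubation – 17-24 h seeding, 75 min 37 °C dye, 30 min RT · Measured by – kinetic Fluo-8 calcium fluorescence · Control set – DMSO vehicle as 0%, PEA at EC100 as 100% · Repeats – single well for each compound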
OX1R antag-1 – antagonists of human orexin 1 receptor (OX1R) | hit rate 1.8% among 330,000 | OX1R-expressing cells, FRET antagonist read-out | Orexin/Hypocretin receptor type 1 (Homo sapiens), O43613 | inhibition, % at 6.6 µM; in the data active means inhibition mostly above about 38%, no sharp cut-off; inactive means mostly below about 40%;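 further: 0% = agonist challenge alone and 100% = reference antagonist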
GPR7 antag – GPR7 receptor antagonists, primary screen, cell-based, fluorescence, single concentration | Neuropeptides B/W receptor type 1 (Homo sapiens), P48145 | GPR7-expressing cells, fluorescence antagonist assay | inhibition, % at 4.4 µM | hit rate 1.1% among 290,000 | AID 1861, 2009; in the data active means inhibition above about 16%, passing the limit was not always enough;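 further: cells stimulated with the agonist NPW; 0% = agonist with vehicle and 100% = vehicle without agonist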
Target sequence (P48145 whole entry, looked up): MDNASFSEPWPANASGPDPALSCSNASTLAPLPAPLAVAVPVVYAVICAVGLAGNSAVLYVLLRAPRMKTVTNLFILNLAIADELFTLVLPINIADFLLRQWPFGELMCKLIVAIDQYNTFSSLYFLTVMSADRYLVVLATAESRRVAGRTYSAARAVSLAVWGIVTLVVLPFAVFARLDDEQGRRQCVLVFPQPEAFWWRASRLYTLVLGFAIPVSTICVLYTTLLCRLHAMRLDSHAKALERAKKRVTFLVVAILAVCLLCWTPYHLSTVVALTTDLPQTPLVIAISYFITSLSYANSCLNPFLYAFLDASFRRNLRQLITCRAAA
TAAR1 antagonist – human TAAR1 antagonists, primary screen, Fluo-8 calcium fluorescence, CHO RD-HGA16 cells; Trace amine-associated receptor 1 (Homo sapiens), Q96RJ0; antagonist; inhibition, % at 3 µM; hit rate 1.5% among 360,000; AID 624466, 2012;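 active means inhibition above a per-plate cutoff, the mean inhibition of test compounds on that plate plus 3 SD, cut at about 49% in these data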;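 further: 0% = DMSO plus EC80 beta-PEA response and 100% = DMSO alone without agonist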
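Material: CHO RD-HGA16 cells bearing hTAAR1; compound dosing: one-point dosing, 3 µM nominal final; schedule: dye loading 75 min at 37 °C, then 30 min room temperature; measured by: calcium fluorescence with Fluo-8; control set: vehicle and agonist controls; replication: n of 1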
OX1R antag-2 – OX1R (HCRTR1) antagonists, primary screen, fluorescence, CHO/OX1R cells, Fluo-8 calcium, orexin A; inhibition, % at 5 µM; Fluo-8 calcium fluorescence; hit rate 0.43% among 330,000; Orexin/Hypocretin receptor type 1 (Homo sapiens), O43613;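 active means inhibition above its plate's threshold, mean inhibition of all tested compounds on the plate plus 3 SD, cut at about 37% in these data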;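 further: 0% = orexin A challenge wells and 100% = SB-334867-A antagonist wells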
CHO parental Ca – ATP-evoked calcium signal inhibitors, parental CHO, primary screen, counter-screen for OX1R antagonist project, cell-based, fluorescence, Fluo-8 calcium dye. hit rate 0.63% among 330,000. inhibition, % at 5.6 µM. parental CHO-K1, ATP-induced calcium, Fluo-8 fluorescence. AID 463079, 2010;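 active means inhibition above that plate's mean sample inhibition plus 3 SD, cut at about 26% in these data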;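 further: 0% = ATP-challenged DMSO wells and 100% = DMSO wells without ATP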
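Material – parental CHO cells · Reagent – ATP stimulus · Compound – single nominal dose of 5.6 µM per compound · Detection – Fluo-8 fluorescence · Read-out basis – percent inhibition of calcium signal · Controls – ATP-challenged DMSO wells low, unchallenged DMSO wells high · Repeats – no replicates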
Starred values were filed as active, the others as inactive; . = no result given. In the library only some 4.6% were active in any assay of this set; here they are far more common.

SMILES	TAAR1 agonist	OX1R antag-1	GPR7 antag	TAAR1 antagonist	OX1R antag-2	CHO parental Ca
Oc1ccc(Cl)cc1C=Nc1ccc2c3c(cccc13)CC2	2.6	13.1	4.4	-9.0	62.2*	59.4*
CCOC(=O)c1ccc(Nc2ncnc3ccccc23)cc1	6.2	18.7	-9.3	-23.9	-5.6	-9.3
O=[N+]([O-])c1ccc(Oc2cccc3cccnc23)c([N+](=O)[O-])c1	-0.3	35.5	-9.1	19.7	-2.1	-17.1
Cc1cc(C)n2nc(Nc3ccccc3)cc2n1	-0.5	48.7*	-3.2	-10.3	-1.6	-19.7
C#Cc1cccc(Nc2nc(NCCOC)nc3ccsc23)c1	8.5	.	.	56.7*	.	.
COc1ccc(CCC(=O)Nc2ccc(OC)c(S(=O)(=O)N3CCCCC3)c2)cc1OC	5.8	6.9	.	10.3	-16.3	-17.2
O=C(NCC1CCCO1)c1ccc(COCC(F)(F)C(F)F)cc1 (stereo unspecified)	-2.1	9.7	16.5*	-8.1	-5.7	-0.7
CCC(C)NC(=O)CN1C(=O)COc2ccc(S(=O)(=O)N3CCOCC3)cc21 (stereo unspecified)	1.1	5.9	-12.3	-33.0	-5.6	-9.2
Cn1cccc1/C=N/n1c(-c2ccc(C(C)(C)C)cc2)n[nH]c1=S	25.8	7.3	-22.8	52.4*	-8.3	2.3
CN(CC(=O)NCCc1ccc(S(N)(=O)=O)cc1)S(=O)(=O)c1cccc2nsnc12	5.3	58.6*	17.5	-13.4	-19.5	8.6
COc1ccc(OC)c(NC(=O)C(C)SCc2nc3sc(C)c(C)c3c(=O)[nH]2)c1 (stereo unspecified)	6.1	53.7*	.	-2.2	23.2	-33.1
COc1ccc(CNC(=O)C2CC(c3cccc([N+](=O)[O-])c3)=NO2)cc1 (stereo unspecified)	8.9	36.2	-8.5	2.1	-14.2	-11.9
COc1ccc(Nc2ccc([N+](=O)[O-])c3nonc23)c(OC)c1	-3.9	50.5	4.8	-0.7	-33.8	-16.5
Cc1ccccc1OCCn1c(C)nc2ccccc21	4.5	21.5	4.4	32.2	37.8	35.0*
COC(=O)C1=C(C)N(Cc2ccccc2)C(=S)N[C@H]1c1cccc(C(F)(F)F)c1	5.6	26.8	.	55.6*	18.9	-11.6
COc1ccc(NC(=O)COc2cccc(-n3cnnn3)c2)cc1	0.9	0.4	-6.5	-4.0	-1.5	1.6
CCOC(=O)c1ccc(-c2ccc3c(=O)c4ccccc4n(C)c3c2)cc1F	6.6	65.6*	-1.2	5.7	8.1	-2.6
CCOc1ccc(NC(=O)COC(=O)Cn2cnc3ccccc32)cc1	1.6	13.1	.	-4.2	-7.5	-4.7
COc1ccc(Cl)cc1-c1cc(C(=O)NCc2cccc(C(F)(F)F)c2)[nH]n1	-1.2	.	.	-8.6	.	.
CCN(C(=O)COC(=O)/C=C/c1cccc(Br)c1)C1CCS(=O)(=O)C1 (stereo unspecified)	0.9	21.2	-12.6	-31.0	-13.4	-2.3
Cc1ccccc1OCCOc1cccc(/C=N/NC(=O)Cc2nnc(N)s2)c1	14.2	61.7	22.4	48.9*	47.7*	53.5*
Nc1nc(-c2ccccc2)cc(N2CCCCC2)n1	5.7	23.4	13.9*	6.4	-30.7	-17.8
COc1cc(OC)cc(C(=O)Nc2ccc3nc4n(c(=O)c3c2)CCCCC4)c1	-1.1	28.8	-2.5	-4.2	-28.7	-9.2
Cc1ccc([C@@H]2CC=C(C(=O)O)[C@H](c3ccc(F)cc3)N2S(=O)(=O)c2ccc(C)cc2)cc1	0.4	69.5*	.	11.2	0.6	-15.7
CCCCOC(=O)Nc1ccc2c(C)cc(=O)oc2c1	7.2	13.2	-1.3	0.0	-14.6	-11.5
COc1ccc(OC)c(Nc2ccc(C(=O)O)cc2[N+](=O)[O-])c1	0.2	33.1	5.2	16.6	7.6	-2.7
Cc1ccc(-c2nc3c(c(SCC(=O)N4CCOCC4)n2)Cc2c(CO)cnc(C)c2O3)cc1	5.9	38.1*	-10.2	-9.4	-21.6	-25.2

Bioassay records as filed in PubChem BioAssay.
